Measured values taken from article PMC4306959 (Scientific Reports, 2015).

What was measured:
[1] = system: JNK2; details: cited from earlier work
[2] = system: JNK3; details: cited from earlier work
[3] = target: JNK3α1L144I (Homo sapiens, UniProt P53779, L144I); assay: HTRF enzyme inhibition assay, JNK3 L144I mutant; format: biochemical; details: read-out: Km value of ATP for JNK3 L144I
Summary of the method: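 Human JNK3 39–402 L144I, made by PCR mutagenesis and expressed like WT, activated for 2 h at 30°C with MKK4/MKK7 (100 nM each) in HEPES pH 7.5, MgCl2, DTT, 200 μM ATP; activation checked by MS and Western. HTRF at 0.75 nM enzyme, 0.5 μM biotinylated FL-ATF-2, 1.25 μM ATP, 1 h. Top concentration 10,000 nM.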

Chain of JNK3α1L144I (P53779 39-402 L144I): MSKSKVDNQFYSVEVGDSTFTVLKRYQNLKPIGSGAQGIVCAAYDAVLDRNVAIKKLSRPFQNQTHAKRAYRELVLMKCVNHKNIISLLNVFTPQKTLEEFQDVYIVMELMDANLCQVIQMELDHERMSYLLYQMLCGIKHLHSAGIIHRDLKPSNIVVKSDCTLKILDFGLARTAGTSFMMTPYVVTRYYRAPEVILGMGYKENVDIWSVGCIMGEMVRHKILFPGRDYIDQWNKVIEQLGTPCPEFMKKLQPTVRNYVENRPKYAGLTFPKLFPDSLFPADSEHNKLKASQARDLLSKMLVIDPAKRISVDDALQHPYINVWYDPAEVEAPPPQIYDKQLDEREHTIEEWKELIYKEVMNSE

Row | Km [3] | Compound | Selectivity for JNK2 compared to JNK1 [1] | Selectivity for JNK3 compared to JNK1 [2]
1 |  | Cn1c(NC[C@@H](N)Cc2ccccc2)nc(-c2ccncc2)c(-c2ccc3ccccc3c2)c1=O [AMG-548] | 294 fold | 188 fold
2 | 2.9 µM | Nc1ncnc2c1ncn2[C@@H]1O[C@H](COP(=O)(O)OP(=O)(O)OP(=O)(O)O)[C@@H](O)[C@H]1O [ATP] |  | 
